In ChEMBL document CHEMBL2417369, “Synthesis and evaluation of heteroaryl substituted diazaspirocycles as scaffolds to probe the ATP-binding site of protein kinases” (Bioorg Med Chem, 2013):

Assays:
[1] = target: Tyrosine-protein kinase Lck (Homo sapiens, UniProt P06239); assay: Inhibition of LCK (unknown origin) at 30 uM by microfluidic mobility shift assay relative to control
Outline: (§1)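 Single-point screen in a 24-enzyme kinase panel using a microfluidic assay. Each compound was tested at […] with ATP at roughly the Km for each enzyme. The pan-AGC inhibitor H-89 served as an internal control on every plate.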

[2] = target: Serine/threonine-protein kinase Chk2 (Homo sapiens, UniProt O96017); assay: Inhibition of CHK2 (unknown origin) at 30 uM by microfluidic mobility shift assay relative to control; outline: as §1
Sequence of Serine/threonine-protein kinase Chk2 (O96017 whole entry): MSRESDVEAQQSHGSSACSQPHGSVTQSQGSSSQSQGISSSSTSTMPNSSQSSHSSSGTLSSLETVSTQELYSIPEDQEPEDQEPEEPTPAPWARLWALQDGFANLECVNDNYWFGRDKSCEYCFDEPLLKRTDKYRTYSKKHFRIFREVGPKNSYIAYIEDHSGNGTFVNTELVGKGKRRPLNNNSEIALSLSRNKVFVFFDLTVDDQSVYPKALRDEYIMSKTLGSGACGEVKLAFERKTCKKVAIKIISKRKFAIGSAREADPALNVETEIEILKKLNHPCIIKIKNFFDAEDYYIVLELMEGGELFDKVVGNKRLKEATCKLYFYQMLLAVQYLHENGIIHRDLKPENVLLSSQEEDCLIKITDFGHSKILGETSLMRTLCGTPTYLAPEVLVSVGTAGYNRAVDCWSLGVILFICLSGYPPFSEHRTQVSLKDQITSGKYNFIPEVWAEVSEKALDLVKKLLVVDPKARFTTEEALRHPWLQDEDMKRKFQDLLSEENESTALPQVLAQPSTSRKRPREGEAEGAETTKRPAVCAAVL

[3] = target: RAC-alpha serine/threonine-protein kinase (Homo sapiens, UniProt P31749); assay: Inhibition of AKT1 (unknown origin) at 30 uM by microfluidic mobility shift assay relative to control; outline: as §1
Homo sapiens = organism: Homo sapiens; assay: Inhibition of PKA (unknown origin) at 30 uM by microfluidic mobility shift assay relative to control; outline: as §1
[4] = target: Tyrosine-protein kinase ABL1 (Homo sapiens, UniProt P00519); assay: Inhibition of ABL (unknown origin) at 30 uM by microfluidic mobility shift assay relative to control; outline: as §1
[5] = target: Ribosomal protein S6 kinase alpha-1 (Homo sapiens, UniProt Q15418); assay: Inhibition of RSK1 (unknown origin) at 30 uM by microfluidic mobility shift assay relative to control; outline: as §1
Sequence of Ribosomal protein S6 kinase alpha-1 (Q15418 whole entry): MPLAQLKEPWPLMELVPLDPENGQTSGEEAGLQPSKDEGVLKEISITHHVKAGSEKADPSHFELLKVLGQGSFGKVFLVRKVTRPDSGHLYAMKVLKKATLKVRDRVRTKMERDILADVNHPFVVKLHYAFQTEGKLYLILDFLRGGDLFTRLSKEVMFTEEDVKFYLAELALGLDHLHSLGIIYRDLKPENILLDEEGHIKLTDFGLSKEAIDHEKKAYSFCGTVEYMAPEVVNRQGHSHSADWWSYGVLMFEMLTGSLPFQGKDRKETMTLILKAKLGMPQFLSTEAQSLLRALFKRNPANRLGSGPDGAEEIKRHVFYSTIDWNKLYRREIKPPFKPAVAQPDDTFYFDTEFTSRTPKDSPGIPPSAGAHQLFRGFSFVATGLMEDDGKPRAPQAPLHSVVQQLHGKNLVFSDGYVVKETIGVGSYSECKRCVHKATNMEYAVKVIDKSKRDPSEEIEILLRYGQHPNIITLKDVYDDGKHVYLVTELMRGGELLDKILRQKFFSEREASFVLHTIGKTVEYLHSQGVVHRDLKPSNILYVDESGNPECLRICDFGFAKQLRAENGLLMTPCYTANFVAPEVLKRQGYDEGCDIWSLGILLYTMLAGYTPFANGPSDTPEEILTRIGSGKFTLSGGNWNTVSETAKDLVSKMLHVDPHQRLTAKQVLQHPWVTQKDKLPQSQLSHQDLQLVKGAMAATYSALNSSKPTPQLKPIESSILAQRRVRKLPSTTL

[6] = target: T1, MAP kinase-activated protein kinase 5 (Homo sapiens) (UniProt Q8IW41); assay: Inhibition of MAPKAPK5 (unknown origin) at 30 uM by microfluidic mobility shift assay relative to control; outline: as §1
T1 sequence (whole entry): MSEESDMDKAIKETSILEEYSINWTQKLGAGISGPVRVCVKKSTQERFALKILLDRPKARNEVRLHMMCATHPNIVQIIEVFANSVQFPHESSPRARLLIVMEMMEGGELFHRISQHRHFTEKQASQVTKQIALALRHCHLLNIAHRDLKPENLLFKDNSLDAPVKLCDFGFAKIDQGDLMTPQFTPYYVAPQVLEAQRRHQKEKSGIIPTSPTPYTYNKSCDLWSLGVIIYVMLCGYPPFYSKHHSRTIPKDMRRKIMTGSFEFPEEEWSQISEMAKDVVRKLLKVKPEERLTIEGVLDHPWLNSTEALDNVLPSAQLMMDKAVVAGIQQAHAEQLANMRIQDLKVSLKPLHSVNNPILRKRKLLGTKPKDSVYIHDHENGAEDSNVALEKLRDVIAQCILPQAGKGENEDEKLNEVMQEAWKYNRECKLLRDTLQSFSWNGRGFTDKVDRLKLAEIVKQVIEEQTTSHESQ

[7] = target: T2, Serine/threonine-protein kinase Chk1 (Homo sapiens) (UniProt O14757); assay: Inhibition of CHK1 (unknown origin) at 30 uM by microfluidic mobility shift assay relative to control; outline: as §1
T2 sequence (whole entry): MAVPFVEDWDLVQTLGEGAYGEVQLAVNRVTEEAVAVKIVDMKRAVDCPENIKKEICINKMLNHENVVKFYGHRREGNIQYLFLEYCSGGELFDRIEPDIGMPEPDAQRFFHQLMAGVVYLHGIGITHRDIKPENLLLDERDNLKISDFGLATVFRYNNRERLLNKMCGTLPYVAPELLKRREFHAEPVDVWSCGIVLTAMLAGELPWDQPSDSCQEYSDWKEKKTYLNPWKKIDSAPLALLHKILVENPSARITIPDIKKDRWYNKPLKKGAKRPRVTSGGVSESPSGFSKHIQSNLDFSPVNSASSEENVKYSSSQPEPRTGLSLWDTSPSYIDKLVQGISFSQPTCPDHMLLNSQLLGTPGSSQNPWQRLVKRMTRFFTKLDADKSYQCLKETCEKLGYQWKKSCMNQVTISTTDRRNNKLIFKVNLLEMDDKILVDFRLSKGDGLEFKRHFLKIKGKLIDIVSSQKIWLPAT

[8] = target: MAP kinase-activated protein kinase 2 (Homo sapiens) (UniProt P49137); assay: Inhibition of MK2 (unknown origin) at 30 uM by microfluidic mobility shift assay relative to control; outline: as §1
[9] = target: Tyrosine-protein kinase Lyn (Homo sapiens, UniProt P07948); assay: Inhibition of LYN (unknown origin) at 30 uM by microfluidic mobility shift assay relative to control; outline: as §1
Sequence of Tyrosine-protein kinase Lyn (P07948 2-512 limits assumed): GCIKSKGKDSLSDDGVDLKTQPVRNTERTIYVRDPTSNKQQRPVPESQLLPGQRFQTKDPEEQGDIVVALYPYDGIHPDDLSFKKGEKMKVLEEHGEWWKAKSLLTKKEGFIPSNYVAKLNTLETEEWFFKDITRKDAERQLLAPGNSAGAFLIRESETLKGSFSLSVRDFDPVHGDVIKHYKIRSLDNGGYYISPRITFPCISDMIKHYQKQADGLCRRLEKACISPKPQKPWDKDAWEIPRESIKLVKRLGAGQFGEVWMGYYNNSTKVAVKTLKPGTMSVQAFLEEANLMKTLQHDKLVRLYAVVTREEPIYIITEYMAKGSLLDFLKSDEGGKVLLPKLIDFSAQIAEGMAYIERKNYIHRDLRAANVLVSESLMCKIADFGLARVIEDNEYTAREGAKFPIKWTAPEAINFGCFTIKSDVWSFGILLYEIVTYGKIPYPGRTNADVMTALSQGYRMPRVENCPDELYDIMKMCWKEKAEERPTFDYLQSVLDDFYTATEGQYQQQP

[10] = target: T3, Serine/threonine-protein kinase D2 (Homo sapiens) (UniProt Q9BZL6); assay: Inhibition of PKD2 (unknown origin) at 30 uM by microfluidic mobility shift assay relative to control; outline: as §1
T3 sequence (whole entry): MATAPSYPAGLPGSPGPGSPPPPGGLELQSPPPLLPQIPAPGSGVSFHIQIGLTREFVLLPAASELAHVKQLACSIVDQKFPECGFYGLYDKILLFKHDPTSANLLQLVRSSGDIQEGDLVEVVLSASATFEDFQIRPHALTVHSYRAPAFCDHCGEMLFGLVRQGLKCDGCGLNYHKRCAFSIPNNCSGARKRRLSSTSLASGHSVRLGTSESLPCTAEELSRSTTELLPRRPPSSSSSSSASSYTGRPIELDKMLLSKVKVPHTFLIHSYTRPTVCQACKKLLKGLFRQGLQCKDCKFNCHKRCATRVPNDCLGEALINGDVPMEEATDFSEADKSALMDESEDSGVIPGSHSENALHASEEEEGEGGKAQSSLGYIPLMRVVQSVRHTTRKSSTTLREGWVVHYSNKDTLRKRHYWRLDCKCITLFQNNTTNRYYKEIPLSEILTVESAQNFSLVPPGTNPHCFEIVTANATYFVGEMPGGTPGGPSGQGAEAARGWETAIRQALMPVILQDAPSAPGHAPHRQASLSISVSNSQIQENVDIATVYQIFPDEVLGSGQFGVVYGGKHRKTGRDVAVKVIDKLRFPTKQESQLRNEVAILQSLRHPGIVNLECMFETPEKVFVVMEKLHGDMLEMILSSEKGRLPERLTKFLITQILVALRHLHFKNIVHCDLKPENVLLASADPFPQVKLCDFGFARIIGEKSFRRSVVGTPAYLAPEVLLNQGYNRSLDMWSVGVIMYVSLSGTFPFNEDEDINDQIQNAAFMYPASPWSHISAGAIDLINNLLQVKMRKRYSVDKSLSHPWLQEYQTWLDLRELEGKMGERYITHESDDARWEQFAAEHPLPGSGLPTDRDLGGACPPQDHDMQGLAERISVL

[11] = target: Mitogen-activated protein kinase 3 (Homo sapiens, UniProt P27361); assay: Inhibition of ERK1 (unknown origin) at 30 uM by microfluidic mobility shift assay relative to control; outline: as §1
Sequence of Mitogen-activated protein kinase 3 (P27361 whole entry): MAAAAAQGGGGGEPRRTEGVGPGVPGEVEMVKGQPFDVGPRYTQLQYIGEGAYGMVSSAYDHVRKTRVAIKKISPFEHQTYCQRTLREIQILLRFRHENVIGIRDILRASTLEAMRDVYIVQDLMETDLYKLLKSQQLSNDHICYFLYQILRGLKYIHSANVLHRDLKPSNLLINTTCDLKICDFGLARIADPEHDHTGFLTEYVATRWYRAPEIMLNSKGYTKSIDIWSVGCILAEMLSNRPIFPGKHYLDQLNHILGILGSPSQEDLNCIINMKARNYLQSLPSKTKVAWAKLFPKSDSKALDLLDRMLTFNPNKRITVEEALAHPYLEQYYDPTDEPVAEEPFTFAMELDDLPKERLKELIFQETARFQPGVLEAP

[12] = target: Mitogen-activated protein kinase 14 (Homo sapiens) (UniProt Q16539); assay: Inhibition of p38alpha (unknown origin) at 30 uM by microfluidic mobility shift assay relative to control; outline: as §1
Sequence of Mitogen-activated protein kinase 14 (Homo sapiens) (Q16539 whole entry): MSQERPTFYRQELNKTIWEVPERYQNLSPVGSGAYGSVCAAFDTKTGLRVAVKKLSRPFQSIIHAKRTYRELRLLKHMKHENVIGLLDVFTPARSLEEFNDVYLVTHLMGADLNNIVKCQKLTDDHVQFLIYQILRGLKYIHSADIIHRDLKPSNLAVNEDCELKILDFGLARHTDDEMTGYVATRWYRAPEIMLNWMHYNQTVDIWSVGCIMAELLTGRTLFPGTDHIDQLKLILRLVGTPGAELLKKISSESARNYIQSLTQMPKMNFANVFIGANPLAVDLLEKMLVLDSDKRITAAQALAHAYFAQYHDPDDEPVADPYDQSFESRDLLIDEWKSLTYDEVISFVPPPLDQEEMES

[13] = target: Tyrosine-protein kinase Fyn (Homo sapiens, UniProt P06241); assay: Inhibition of FYN (unknown origin) at 30 uM by microfluidic mobility shift assay relative to control; outline: as §1
Sequence of Tyrosine-protein kinase Fyn (P06241 2-537 limits assumed): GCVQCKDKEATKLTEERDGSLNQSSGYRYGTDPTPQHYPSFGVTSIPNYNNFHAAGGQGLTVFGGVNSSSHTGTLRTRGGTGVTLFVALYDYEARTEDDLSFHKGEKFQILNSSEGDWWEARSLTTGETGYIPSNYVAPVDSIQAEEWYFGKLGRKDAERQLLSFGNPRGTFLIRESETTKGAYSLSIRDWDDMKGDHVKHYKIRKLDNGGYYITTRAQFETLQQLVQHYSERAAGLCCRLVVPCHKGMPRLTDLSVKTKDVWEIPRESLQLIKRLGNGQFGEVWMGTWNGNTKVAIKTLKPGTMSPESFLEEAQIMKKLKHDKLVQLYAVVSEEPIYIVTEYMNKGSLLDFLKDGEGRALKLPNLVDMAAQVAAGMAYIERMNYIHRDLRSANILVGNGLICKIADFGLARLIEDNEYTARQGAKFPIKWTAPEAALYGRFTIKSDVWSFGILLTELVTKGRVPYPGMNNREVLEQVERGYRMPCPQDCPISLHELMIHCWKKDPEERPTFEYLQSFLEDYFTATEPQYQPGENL

[14] = target: Insulin receptor (Homo sapiens) (UniProt P06213); assay: Inhibition of INSR (unknown origin) at 30 uM by microfluidic mobility shift assay relative to control; outline: as §1
Sequence of Insulin receptor (Homo sapiens) (P06213 28-758 limits assumed): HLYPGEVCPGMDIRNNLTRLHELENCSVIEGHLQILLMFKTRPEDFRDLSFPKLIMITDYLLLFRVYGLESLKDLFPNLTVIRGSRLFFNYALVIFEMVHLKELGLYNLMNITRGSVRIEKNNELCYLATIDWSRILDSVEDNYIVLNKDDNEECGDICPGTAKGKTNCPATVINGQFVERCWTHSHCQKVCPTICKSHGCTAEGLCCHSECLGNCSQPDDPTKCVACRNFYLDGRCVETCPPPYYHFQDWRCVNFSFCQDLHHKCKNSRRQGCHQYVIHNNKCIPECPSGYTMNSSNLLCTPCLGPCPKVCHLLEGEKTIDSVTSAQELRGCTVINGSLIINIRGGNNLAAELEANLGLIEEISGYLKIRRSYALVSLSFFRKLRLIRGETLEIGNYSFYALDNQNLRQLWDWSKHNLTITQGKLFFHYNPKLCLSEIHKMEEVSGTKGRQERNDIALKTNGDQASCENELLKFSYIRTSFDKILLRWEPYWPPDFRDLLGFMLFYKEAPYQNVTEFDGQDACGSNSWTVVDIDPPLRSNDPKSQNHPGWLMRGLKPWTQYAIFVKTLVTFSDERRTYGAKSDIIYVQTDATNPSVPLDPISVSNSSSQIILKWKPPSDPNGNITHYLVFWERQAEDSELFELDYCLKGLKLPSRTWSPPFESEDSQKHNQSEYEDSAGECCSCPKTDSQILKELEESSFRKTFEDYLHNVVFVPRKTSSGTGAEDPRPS
Sequence of Insulin receptor (Homo sapiens) (P06213 763-1382 limits assumed): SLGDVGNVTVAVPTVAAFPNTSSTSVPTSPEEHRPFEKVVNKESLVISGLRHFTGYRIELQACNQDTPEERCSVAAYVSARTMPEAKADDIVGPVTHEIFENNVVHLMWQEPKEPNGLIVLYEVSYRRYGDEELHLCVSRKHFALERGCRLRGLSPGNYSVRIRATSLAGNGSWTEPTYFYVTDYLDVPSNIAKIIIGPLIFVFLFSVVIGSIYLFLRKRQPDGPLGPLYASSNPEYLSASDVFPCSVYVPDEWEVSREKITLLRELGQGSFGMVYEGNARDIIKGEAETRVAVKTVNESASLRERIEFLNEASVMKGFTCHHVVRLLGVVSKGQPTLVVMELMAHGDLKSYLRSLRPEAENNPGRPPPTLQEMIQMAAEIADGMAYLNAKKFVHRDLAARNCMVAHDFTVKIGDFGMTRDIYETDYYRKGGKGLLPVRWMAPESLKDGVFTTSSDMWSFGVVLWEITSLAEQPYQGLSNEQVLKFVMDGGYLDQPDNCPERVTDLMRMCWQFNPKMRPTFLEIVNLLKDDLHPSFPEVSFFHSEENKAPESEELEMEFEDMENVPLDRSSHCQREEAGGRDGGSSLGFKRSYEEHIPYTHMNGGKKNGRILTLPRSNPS

Sequence of Tyrosine-protein kinase Lck (P06239 2-509 limits assumed): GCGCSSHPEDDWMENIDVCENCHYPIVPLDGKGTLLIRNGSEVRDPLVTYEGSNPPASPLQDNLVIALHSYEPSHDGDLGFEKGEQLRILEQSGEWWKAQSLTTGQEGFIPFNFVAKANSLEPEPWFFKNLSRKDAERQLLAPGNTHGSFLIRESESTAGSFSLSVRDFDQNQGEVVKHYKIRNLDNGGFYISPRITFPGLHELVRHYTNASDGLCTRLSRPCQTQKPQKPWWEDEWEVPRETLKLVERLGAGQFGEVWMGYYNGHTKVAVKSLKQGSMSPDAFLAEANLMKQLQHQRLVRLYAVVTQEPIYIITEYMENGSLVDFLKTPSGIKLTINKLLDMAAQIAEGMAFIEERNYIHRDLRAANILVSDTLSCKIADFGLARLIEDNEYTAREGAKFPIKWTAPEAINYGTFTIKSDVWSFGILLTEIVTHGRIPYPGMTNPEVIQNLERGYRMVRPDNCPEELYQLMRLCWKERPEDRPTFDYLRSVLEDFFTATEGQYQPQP

SMILES | inhibition [1] [%] | inhibition [2] [%] | inhibition [3] [%] | inhibition (Homo sapiens) [%] | inhibition [4] [%] | inhibition [5] [%] | inhibition [6] [%] | inhibition [7] [%] | inhibition [8] [%] | inhibition [9] [%] | inhibition [10] [%] | inhibition [11] [%] | inhibition [12] [%] | inhibition [13] [%] | inhibition [14] [%]
O=S(=O)(c1cccc2cnccc12)N1CCC2(CCCN2)CC1 | 6 | 50 | 28 | 92 | 9 | 82 | 15 | 10 | 27 | 11 | 81 | 6 | 0 | 5 | 0
c1nc(N2CCCC3(CCNCC3)C2)c2nc[nH]c2n1 | 15 | 35 | 85 | 98 | 32 | 71 | 3 | 71 | 19 | 33 | 55 | 16 | 2 | 33 | 3
O=S(=O)(c1cccc2cnccc12)N1CCCC12CCNCC2 | 6 | 12 | 27 | 77 | 0 | 16 | 7 | 15 | 10 | 3 | 2 | 7 | 0 | 1 | 3
NC1(Cc2ccccc2)CCN(c2ncnc3[nH]cnc23)CC1 | 71 | 74 | 93 | 96 | 45 | 94 | 40 | 62 | 23 | 72 | 53 | 41 | 11 | 39 | 0
c1nc(N2CCC3(CCNC3)CC2)c2nc[nH]c2n1 | 86 | 64 | 94 | 99 | 80 | 77 | 41 | 84 | 66 | 65 | 80 | 39 | 3 | 84 | 6
O=S(=O)(c1cccc2cnccc12)N1CCC2(CCCNC2)CC1 | 9 | 65 | 0 | 77 | 0 | 29 | 11 | 8 | 8 | 5 | 15 | 0 | 9 | 11 | 6
c1nc(N2CCCC3(CCCNC3)C2)c2nc[nH]c2n1 (stereo not given) | 7 | 26 | 77 | 89 | 5 | 39 | 8 | 37 | 11 | 2 | 7 | 19 | 5 | 8 | 4
CNC(=O)C1CCC2(CCN(c3ncnc4[nH]cnc34)CC2)NC1 (racemic) | 31 | 34 | 83 | 95 | 23 | 42 | 21 | 70 | 10 | 26 | 35 | 30 | 16 | 8 | 16
O=C(C1CCC2(CCN(c3ncnc4[nH]cnc34)CC2)NC1)N1CCOCC1 (racemic) | 16 | 29 | 66 | 85 | 28 | 27 | 14 | 65 | 11 | 17 | 27 | 18 | 9 | 0 | 16
O=S(=O)(c1cccc2cnccc12)N1CCC2(CCC(O)CN2)CC1 (racemic) | 19 | 59 | 21 | 90 | 17 | 95 | 49 | 0 | 19 | 23 | 64 | 17 | 2 | 17 | 0
NC1(Cc2ccccc2)CCN(S(=O)(=O)c2cccc3cnccc23)CC1 | 15 | 8 | 15 | 80 | 7 | 42 | 0 | 4 | 0 | 10 | 16 | 10 | 10 | 5 | 4
c1nc(N2CCC3(CCCN3)CC2)c2nc[nH]c2n1 | 21 | 81 | 91 | 98 | 26 | 72 | 29 | 85 | 48 | 20 | 82 | 53 | 2 | 31 | 2
